Laboratory results published in ChEMBL document CHEMBL4049443, “Discovery of 2-[[2-Ethyl-6-[4-[2-(3-hydroxyazetidin-1-yl)-2-oxoethyl]piperazin-1-yl]-8-methylimidazo[1,2-a]pyridin-3-yl]methylamino]-4-(4-fluorophenyl)thiazole-5-carbonitrile (GLPG1690), a First-in-Class Autotaxin Inhibitor Undergoing Clinical Evaluation for the Treatment of Idiopathic Pulmonary …” (J Med Chem, 2017).
The source made the active and inactive calls. No cut-off for these calls is given here.

Tests used:
[1] = AUC (0 to 24 hrs) in C57BL/6Rj mouse at 10 mg/kg administered as single dose via oral gavage by LC-MS/MS analysis; assay type: ADME, organism-based; design: dose 10 mg/kg, time < 24 hr, route oral; conditions: in vivo
How it was run: (§1)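 Female C57BL/6Rj mice, 4−5 weeks old, fasted, given one oral gavage in PEG 200/MC 0.5% (25/75 v/v) at 0.3, 1 or 3 mg/mL. Intracardiac blood under isoflurane at 1, 3, 6 and 24 h into Li-heparin; n = 3 per time point. Methanol precipitation, LC−MS/MS against an eight-level calibration curve (LLOQ 4 ng/mL).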

[2] = Apparent elimination half life in C57BL/6Rj mouse at 3 mg/kg administered as single dose via oral gavage up to 24 hrs by LC-MS/MS analysis; assay type: ADME, organism-based; conditions: in vivo, read-out: betat1/2(app) (converted); how it was run: as §1
[3] = Apparent terminal half life in C57BL/6Rj mouse at 30 mg/kg administered as single dose via oral gavage up to 24 hrs by LC-MS/MS analysis; assay type: ADME, organism-based; conditions: in vivo, read-out: betat1/2(app) (converted); how it was run: as §1
[4] = Plasma concentration in C57BL/6Rj mouse at 3 mg/kg administered as single dose via oral gavage after 24 hrs by LC-MS/MS analysis; assay type: ADME, organism-based; how it was run: as §1
[5] = Cmax in C57BL/6Rj mouse at 10 mg/kg administered as single dose via oral gavage up to 24 hrs by LC-MS/MS analysis; assay type: ADME, organism-based; design: dose 10 mg/kg, route oral; conditions: in vivo; how it was run: as §1
[6] = Cmax in C57BL/6Rj mouse at 30 mg/kg administered as single dose via oral gavage up to 24 hrs by LC-MS/MS analysis; assay type: ADME, organism-based; design: dose 30 mg/kg, route oral; conditions: in vivo; how it was run: as §1
[7] = Protein binding to rat plasma; assay type: ADME, cell-free; conditions: read-out: PPB
Mus musculus [8] = experiment: Anti-fibrotic activity in BML-induced pulmonary fibrosis C57BL/6 mouse model assessed as reduction in […] 18:2 content in BALF at 30 mg/kg, po administered bid with 7.5 hrs interval between 2 doses for 21 days measured 2 hrs post last dose on day 21 by LC-MS/MS analysis relative to control; assay type: functional, organism-based
How it was run: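 BLM model as above (intranasal 30 μg/50 μL, 21 days oral twice-daily dosing in PEG 200/0.5% MC), satellite groups. Bronchoalveolar lavage with two 0.5 mL ice-cold saline instillations, 2 h after a 30 mg/kg dose. LPA 18:2 by LC−MS/MS; PBS n = 9, BLM-vehicle n = 6, treated n = 7; mean ± SEM, one-way ANOVA with Dunnett's test.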

[9] = Tmax in C57BL/6Rj mouse at 3 mg/kg administered as single dose via oral gavage up to 24 hrs by LC-MS/MS analysis; assay type: ADME, organism-based; conditions: in vivo; how it was run: as §1
[10] = Oral bioavailability in rat at 5 mg/kg; assay type: ADME, organism-based; conditions: in vivo
Mus musculus [11] = experiment: Dose normalized Cmax in C57BL/6Rj mouse at 3 mg/kg administered as single dose via oral gavage up to 24 hrs by LC-MS/MS analysis; assay type: ADME, organism-based; conditions: in vivo; how it was run: as §1
[12] = Plasma clearance in rat at 1 mg/kg, iv; assay type: ADME, organism-based
Mus musculus [13] = experiment: In vivo inhibition of ATX in C57BL/6Rj mouse assessed as time for maximum reduction in LPA 18:2 at 10 mg/kg administered as single dose via oral gavage by LC-MS/MS analysis; assay type: functional
How it was run: (§2)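 Same single-gavage mouse study (female C57BL/6Rj, PEG 200/MC 0.5% vehicle, n = 3, bled predose and at 1, 3, 6, 24 h); vehicle control group. Plasma (10 μL) precipitated with methanol containing LPA 17:0 internal standard. LPA 18:2 read by LC−MS/MS as peak-area ratio to LPA 17:0. % reduction = 100 − (LPA at time t / mean vehicle LPA at time t × 100).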

Cytochrome P450 3A4 = Cytochrome P450 3A4 (Homo sapiens, UniProt P08684); experiment: Time-dependent inhibition of human liver microsomes CYP3A4; assay type: ADME
Cytochrome P450 3A4, sequence (P08684 whole entry): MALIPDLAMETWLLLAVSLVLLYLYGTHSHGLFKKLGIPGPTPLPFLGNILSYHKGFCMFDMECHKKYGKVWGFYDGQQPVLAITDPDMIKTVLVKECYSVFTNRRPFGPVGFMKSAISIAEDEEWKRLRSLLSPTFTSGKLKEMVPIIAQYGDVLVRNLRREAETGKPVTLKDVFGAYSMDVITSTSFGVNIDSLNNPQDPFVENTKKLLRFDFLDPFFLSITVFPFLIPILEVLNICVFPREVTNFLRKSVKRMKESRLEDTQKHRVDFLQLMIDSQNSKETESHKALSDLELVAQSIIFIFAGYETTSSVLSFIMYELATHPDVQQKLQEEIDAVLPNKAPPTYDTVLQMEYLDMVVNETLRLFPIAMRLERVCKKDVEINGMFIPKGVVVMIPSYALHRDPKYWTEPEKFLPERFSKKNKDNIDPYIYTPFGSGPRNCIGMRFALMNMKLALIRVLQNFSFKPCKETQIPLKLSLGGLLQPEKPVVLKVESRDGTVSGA

Mus musculus [14] = experiment: Anti-fibrotic activity in BML-induced pulmonary fibrosis C57BL/6 mouse model assessed as lung weight at 10 to 30 mg/kg, po administered bid with 7.5 hrs interval between 2 doses for 21 days relative to control; assay type: functional, organism-based
Mus musculus [15] = experiment: Dose normalized AUC (0 to 24 hrs) in C57BL/6Rj mouse at 10 mg/kg administered as single dose via oral gavage by LC-MS/MS analysis; assay type: ADME, organism-based; conditions: in vivo; how it was run: as §1
[16] = Apparent terminal half life in C57BL/6Rj mouse at 10 mg/kg administered as single dose via oral gavage up to 24 hrs by LC-MS/MS analysis; assay type: ADME, organism-based; conditions: in vivo, read-out: betat1/2(app) (converted); how it was run: as §1
Autotaxin = Autotaxin (Mus musculus, UniProt Q9R1E6); experiment: Inhibition of ATX in mouse plasma assessed as reduction in LPA 18:2 production after 2 hrs by LC-MS/MS analysis
Mus musculus [17] = experiment: In vivo inhibition of ATX in C57BL/6Rj mouse assessed as time for maximum reduction in LPA 18:2 at 3 mg/kg administered as single dose via oral gavage by LC-MS/MS analysis; assay type: functional; how it was run: as §2
Mus musculus [18] = experiment: Anti-fibrotic activity in BML-induced pulmonary fibrosis C57BL/6 mouse model assessed as reduction in fibrotic thickening of aveolar/bronchial walls at 10 to 30 mg/kg, po administered bid with 7.5 hrs interval between 2 doses for 21 days relative to control; assay type: functional, organism-based
How it was run: (§3)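 Male C57Bl/6 mice, 11 weeks at delivery, anesthetized and given intranasal bleomycin 30 μg/50 μL; PBS controls. Oral dosing twice daily, 7.5 h apart, 10 mL/kg, from challenge day for 21 days: test agent in PEG 200/0.5% MC, pirfenidone in 0.5% CMC, vehicle controls; 14−24 mice per group. Lungs stained by Mallory method, scored 1–5 (Matsuse-modified Ashcroft) as mean of 10 low-power fields; group median, Mann−Whitney.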

Mus musculus [19] = experiment: Anti-fibrotic activity in BML-induced pulmonary fibrosis C57BL/6 mouse model assessed as reduction in fibrosis with damage of pulmonary structure at 10 to 30 mg/kg, po administered bid with 7.5 hrs interval between 2 doses for 21 days relative to control; assay type: functional, organism-based; how it was run: as §3
[20] = Tmax in C57BL/6Rj mouse at 30 mg/kg administered as single dose via oral gavage up to 24 hrs by LC-MS/MS analysis; assay type: ADME, organism-based; conditions: in vivo
How it was run: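 Female C57BL/6Rj mice, 4−5 weeks old, given one oral gavage in PEG 200/MC 0.5% (25/75, v/v) at 3 mg/mL; fasted. Intracardiac blood under isoflurane at 1, 3, 6 and 24 h, Li-heparin. Methanol precipitation, LC−MS/MS against eight-level calibration, LLOQ 4 ng/mL. Plasma levels averaged over three mice; noncompartmental analysis for tmax.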

Mus musculus [21] = experiment: Dose normalized AUC (0 to 24 hrs) in C57BL/6Rj mouse at 3 mg/kg administered as single dose via oral gavage by LC-MS/MS analysis; assay type: ADME, organism-based; conditions: in vivo; how it was run: as §1
Mus musculus [22] = experiment: Dose normalized Cmax in C57BL/6Rj mouse at 10 mg/kg administered as single dose via oral gavage up to 24 hrs by LC-MS/MS analysis; assay type: ADME, organism-based; conditions: in vivo; how it was run: as §1
[23] = Protein binding to dog plasma; assay type: ADME, cell-free, Canis lupus familiaris; conditions: read-out: PPB
Mus musculus [24] = experiment: In vivo inhibition of ATX in C57BL/6Rj mouse assessed as time for maximum reduction in LPA 18:2 at 30 mg/kg administered as single dose via oral gavage by LC-MS/MS analysis; assay type: functional; how it was run: as §2
Mus musculus [25] = experiment: In vivo inhibition of ATX in C57BL/6Rj mouse assessed as reduction in LPA 18:2 level in plasma at 10 mg/kg administered as single dose via oral gavage by LC-MS/MS analysis; assay type: functional; how it was run: as §2

CCc1nc2c(C)cc(N3CCN(CC(=O)N4CC(O)C4)CC3)cn2c1N(C)c1nc(-c2ccc(F)cc2)c(C#N)s1 [ZIRITAXESTAT]
AUC(0-t) at 24 h [1]: 20800 ng·h/mL | half-life [2]: 2.21 h | half-life [3]: 3.79 h | concentration at 24 h [4]: 1 ng/mL | Cmax [5]: 4360 ng/mL | Cmax [6]: 21400 ng/mL | fraction unbound [7]: < 0.01 | Activity (Mus musculus [8]): Active | Tmax [9]: 3 h | bioavailability [10]: 37% | Cmax/dose (Mus musculus [11]): 358 ng/mL/(mg/kg) | clearance [12]: 11.5 mL/min/kg | Time (Mus musculus [13]): 3 h | TDI (Cytochrome P450 3A4): Not Active | Activity (Mus musculus [14]): Active | AUC/dose (Mus musculus [15]): 2079 ng·h/mL/mg/kg | half-life [16]: 2.22 h | IC50 (Autotaxin): 418 nM | Time (Mus musculus [17]): 3 h | Activity (Mus musculus [18]): Active | Activity (Mus musculus [19]): Active | Tmax [20]: 1 h | AUC/dose (Mus musculus [21]): 1851 ng·h/mL/mg/kg | Cmax/dose (Mus musculus [22]): 436 ng/mL/(mg/kg) | fraction unbound [23]: < 0.01 | Time (Mus musculus [24]): 3 h | inhibition in vivo at 10 mg/kg (Mus musculus [25]): 90.9%
